Published values collected from several papers.
Lines come from different studies, so protocols differ.
Target: Tyrosine-protein kinase receptor TYRO3 (TYRO3, Homo sapiens, UniProt Q06418)
Residues used in one study (Q06418 41-890): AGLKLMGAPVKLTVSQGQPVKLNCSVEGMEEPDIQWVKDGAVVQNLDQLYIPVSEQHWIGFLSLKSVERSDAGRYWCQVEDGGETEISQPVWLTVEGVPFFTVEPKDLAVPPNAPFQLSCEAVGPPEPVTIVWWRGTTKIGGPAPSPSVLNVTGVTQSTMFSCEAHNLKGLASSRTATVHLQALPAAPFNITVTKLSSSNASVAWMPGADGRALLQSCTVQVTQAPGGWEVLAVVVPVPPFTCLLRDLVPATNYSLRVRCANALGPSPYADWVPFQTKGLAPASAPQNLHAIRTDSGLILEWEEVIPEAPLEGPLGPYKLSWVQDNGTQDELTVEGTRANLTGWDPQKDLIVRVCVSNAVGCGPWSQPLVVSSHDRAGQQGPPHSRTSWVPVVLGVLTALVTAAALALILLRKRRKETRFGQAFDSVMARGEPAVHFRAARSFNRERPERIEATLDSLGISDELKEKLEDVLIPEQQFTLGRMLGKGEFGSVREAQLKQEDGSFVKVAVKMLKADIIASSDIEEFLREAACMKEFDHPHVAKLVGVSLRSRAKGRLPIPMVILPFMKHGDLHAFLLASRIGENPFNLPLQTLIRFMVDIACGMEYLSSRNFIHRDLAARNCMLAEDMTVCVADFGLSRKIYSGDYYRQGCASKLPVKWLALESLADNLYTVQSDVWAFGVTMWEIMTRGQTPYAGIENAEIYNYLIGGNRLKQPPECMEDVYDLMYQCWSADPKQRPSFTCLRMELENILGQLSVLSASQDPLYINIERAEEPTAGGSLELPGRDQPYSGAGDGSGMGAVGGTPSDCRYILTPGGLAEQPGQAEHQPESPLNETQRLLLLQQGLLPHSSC

Compound	test	setting	measurement	result
CCCOc1ccc([C@H]2[C@H](C(=O)O)[C@@H](c3ccc4c(c3)OCO4)CN2CC(=O)Nc2c(CC)cccc2CC)cc1	cell-free assay, competition with immobilised ligand	1 µM	remaining binding	100%
O=C1NC(=O)c2cc(Nc3ccc(F)cc3)c(Nc3ccc(F)cc3)cc21	cell-free assay	0.5 µM	remaining signal	94.8%
CCOc1cc(-c2nncn2C)ccc1Nc1ncc2cc(C)nc(NCC(C)(C)C)c2n1	enzyme activity, inhibitor, FRET	1 µM	inhibition	19%
Cn1c2c(Cl)c(Cl)ccc2c2cn[nH]c(=O)c21	thermal stability, DSF	10 µM	ΔTm	1 °C
CCCS(=O)(=O)Nc1ccc(F)c(C(=O)c2c[nH]c3ncc(-c4ccc(Cl)cc4)cc23)c1F	enzyme activity, inhibitor	1 µM	inhibition	< 10%
CNC(=O)c1cc(Oc2ccc(NC(=O)Nc3ccc(Cl)c(C(F)(F)F)c3)cc2)ccn1	cell-free assay	0.5 µM	remaining signal	91.7%
CC(C)(C)c1nc(-c2cccc(NS(=O)(=O)c3c(F)cccc3F)c2F)c(-c2ccnc(N)n2)s1	enzyme activity, inhibitor, radiometric	1 µM	remaining activity	90%
N#CCCc1ccc2c(c1)-c1[nH]c3ccc([N+](=O)[O-])cc3c1CC(=O)N2	cell-free assay	0.5 µM	remaining signal	94.8%
Cc1c(C(=O)O)cc(-c2ccc(C3CCNCC3)cc2)c2ccc(-c3ccc(C(F)(F)F)cc3)cc12	cell-free assay, competition with immobilised ligand	1 µM	remaining binding	100%
O=C(Nc1cnn(-c2csc(C(=O)NC3COC3)c2)c1)Nc1c(F)cccc1Cl	enzyme activity, inhibitor	5 µM	remaining activity	68.4%
Cc1ccc(NC(=O)c2ccc(C)c(C(F)(F)F)c2)cc1C#Cc1nn(C2CCC(O)CC2)c2ncnc(N)c12 (centres unmarked)	cell-free assay	10 µM	remaining signal	2%
CCN(CC)c1ccc(C2=NNC(=O)CC2C)cc1[N+](=O)[O-] (centres unmarked)	enzyme activity, inhibitor	10 µM	remaining activity	95%
Nc1cnc(N2CCc3cc(S(=O)(=O)Nc4c(F)cc(Cl)cc4F)cc(N4CCCC4=O)c32)nc1	cell-free assay, competition with immobilised ligand	1 µM	remaining binding	100%
COc1cc2nccc(Oc3ccc(NC(=O)c4c5n(n(-c6ccc(F)cc6)c4=O)CCCC5)cc3)c2cc1OC	enzyme activity, inhibitor	0.1 µM	inhibition	71%
CCC(=O)N[C@H]1CC[C@@H](C(=O)N(C)c2ccc(-c3nc4ccccc4o3)cc2)C1	cell-free assay, competition with immobilised ligand	1 µM	remaining binding	92%
Cc1ccc(C(=O)NCc2ccsc2)cc1C#Cc1cn(C(C)C)c2ncnc(N)c12	enzyme activity, inhibitor	1 µM	activity vs control	89%
CCCCN(CCCC)C(=O)CN1C[C@@H](c2cc(OC)c3c(c2)OCO3)[C@H](C(=O)O)[C@H]1CC(C)(C)CCC	cell-free assay, competition with immobilised ligand	1 µM	remaining binding	97.1%
Cc1cc(NC(=O)c2cccc3cc(-c4cccc5[nH]nc(N)c45)ccc23)ccc1F	enzyme activity, inhibitor	0.1 µM	activity vs control	99%
C[C@@]1(Cc2ccc(C#N)cc2)C(=O)N(c2cc(Cl)cc(Cl)c2)c2ncc(C(=O)NC3(c4nc(C5CCC5)no4)CC3)n21	cell-free assay, competition with immobilised ligand	1 µM	remaining binding	100%
CCN(CC)CCNC(=O)c1c(C)[nH]c(/C=C2\C(=O)Nc3ccc(F)cc32)c1C	cell-free assay	0.3 µM	inhibition	72%
COc1cc2ncnc(Nc3ccc(Oc4ccccc4)cc3C)c2cc1OC	enzyme activity, inhibitor	1 µM	inhibition	70%
Cc1ccc(Nc2nccc(N(C)c3ccc4c(C)n(C)nc4c3)n2)cc1S(N)(=O)=O	cell-free assay	0.3 µM	inhibition	26%
O=C(O)c1cc(-c2ccc(C3CCNCC3)cc2)c2ccc(-c3ccc(C(F)(F)F)cc3)cc2c1	cell-free assay, competition with immobilised ligand	1 µM	remaining binding	100%
CC1CCCN1c1nccc(-c2cnn3ncccc23)n1 (centres unmarked)	binding	1 µM	remaining binding	79%
Cn1c2c(c3ccc(Cl)c(Cl)c31)C(C#N)C(C)(C)NC2=O (centres unmarked)	thermal stability, DSF	10 µM	ΔTm	0.5 °C
O=C(Nc1cnn(-c2csc(C(=O)NC3COC3)c2)c1)Nc1ccccc1Cl	enzyme activity, inhibitor	5 µM	remaining activity	75.4%
Cc1cnc(NC2CCOCC2)nc1-n1cnc(C(=O)NC(CN)c2cc(F)cc(Cl)c2)c1 (centres unmarked)	enzyme activity, inhibitor, radiometric	1 µM	remaining activity	118%
Cc1c[nH]c2nccc(Oc3c(F)cc(Nc4cc(Cl)nc(N)n4)cc3F)c12	cell-free assay, competition with immobilised ligand	0.1 µM	remaining binding	100%
CN1CCC2(CC1)NC(=O)c1c(c3ccc(Cl)c(Cl)c3n1C)C2C#N (racemic)	thermal stability, DSF	10 µM	ΔTm	0.7 °C
